Measurements from ChEMBL document CHEMBL5226332, “Amino-Substituted 3-Aryl- and 3-Heteroarylquinolines as Potential Antileishmanial Agents” (J Med Chem, 2021).

How the values were obtained:
Format in all cases: ADME, organism-based
Conditions in all cases: in vivo
[1] = Volume of distribution in BALB/c mouse at 10 mg/kg, iv measured after 24 hrs by LC/MS analysis
In short: (§1)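 Mice given one 10 mg/kg dose by IV, oral or IP route; parent and monomethyl metabolite measured in plasma. Oral dose given in 10/10/40/39 EtOH/PG/PEG400/PBS (pH 7.4) plus 1% w/v HβCD. Vd is steady-state for IV and apparent for the other routes.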

[2] = AUC in BALB/c mouse at 10 mg/kg, iv measured after 24 hrs by LC/MS analysis; parameters: dose 10 mg/kg, time 24 hrs, route iv; in short: as §1
[3] = Cmax in BALB/c mouse at 10 mg/kg, iv measured after 24 hrs by LC/MS analysis; parameters: time 24 hrs, dose 10 mg/kg, route iv; in short: as §1
[4] = Cmax in BALB/c mouse at 10 mg/kg, po measured after 24 hrs by LC/MS analysis; parameters: dose 10 mg/kg, time 24 hrs, route po; in short: as §1
[5] = AUC in BALB/c mouse at 10 mg/kg, ip measured after 24 hrs by LC/MS analysis; parameters: dose 10 mg/kg, time 24 hrs, route ip; in short: as §1
[6] = Cmax in BALB/c mouse at 10 mg/kg, ip measured after 24 hrs by LC/MS analysis; parameters: dose 10 mg/kg, time 24 hrs, route ip; in short: as §1
[7] = Tmax in BALB/c mouse at 10 mg/kg, po measured after 24 hrs by LC/MS analysis; in short: as §1
[8] = AUC in BALB/c mouse at 10 mg/kg, po measured after 24 hrs by LC/MS analysis; parameters: time 24 hrs, dose 10 mg/kg, route po; in short: as §1

Structure (SMILES) | Vd [1] [L/kg] | AUC [2] [µM·h] | Cmax [3] [nM] | Cmax [4] [nM] | AUC [5] [µM·h] | Cmax [6] [nM] | Tmax [7] [min] | AUC [8] [µM·h]
CN(C)c1ccc2cc(-c3cc(Cl)cc(Cl)c3)c(N)nc2c1 | 25.9 | 3.91 | 741 |  |  |  |  | 
CN(C)c1ccc2cc(-c3cn(C)c4ccccc34)c(N)nc2c1 | 9.88 | 5.95 | 2840 | 1000 | 3.81 | 3170 | 6 | 0.921
